# Assay results from ChEMBL document CHEMBL1144338, “N-Acyl arylsulfonamides as novel, reversible inhibitors of human steroid sulfatase” (Bioorg Med Chem Lett, 2005).
# Biological target: T1, Steryl-sulfatase (Homo sapiens, UniProt P08842)
# T1 sequence (P08842 whole entry): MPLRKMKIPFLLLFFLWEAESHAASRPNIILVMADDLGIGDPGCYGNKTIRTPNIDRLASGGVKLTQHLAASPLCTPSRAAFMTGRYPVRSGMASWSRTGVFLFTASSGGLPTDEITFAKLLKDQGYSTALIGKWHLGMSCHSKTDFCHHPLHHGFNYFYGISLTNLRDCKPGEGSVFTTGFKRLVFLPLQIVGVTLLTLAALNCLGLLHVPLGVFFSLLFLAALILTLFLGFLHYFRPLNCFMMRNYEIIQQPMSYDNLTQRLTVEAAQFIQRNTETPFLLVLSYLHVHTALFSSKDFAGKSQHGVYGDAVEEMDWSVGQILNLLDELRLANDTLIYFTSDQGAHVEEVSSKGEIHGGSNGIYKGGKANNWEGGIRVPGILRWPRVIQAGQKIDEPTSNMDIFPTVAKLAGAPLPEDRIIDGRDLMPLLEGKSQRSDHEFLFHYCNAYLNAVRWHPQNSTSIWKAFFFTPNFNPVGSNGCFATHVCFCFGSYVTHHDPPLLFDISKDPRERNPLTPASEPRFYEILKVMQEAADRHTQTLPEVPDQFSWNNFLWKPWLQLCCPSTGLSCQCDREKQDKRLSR
# Experiment: Inhibitory constant against human steroid sulfatase
# How it was run: (§1)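 Purified human STS (from recombinant CHO cells) at 37 °C; 4-methylumbelliferyl sulfate cleavage monitored fluorimetrically, substrate varied 0.05–2 mM at several inhibitor concentrations. Initial velocities from the linear phase (fluorescence units per min); Ki calculated from Hanes plots ([S]/v versus [S]).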
row,SMILES,Ki
1,CC(C)(C)OC(=O)N1CCC(C(=O)NS(=O)(=O)c2ccc(Cl)cc2)CC1,16100 nM
2,CC(C)(C)OC(=O)N1CCC(C(=O)NS(=O)(=O)c2cc(C(F)(F)F)cc(C(F)(F)F)c2)CC1,220 nM
3,CC(C)(C)OC(=O)N1CCN(C(=O)NS(=O)(=O)c2ccc(Cl)cc2)CC1,14500 nM

# Biological target: T1, Steryl-sulfatase
# Experiment: Inhibitory constant against human Steroid sulfatase
# How it was run: as §1
row,SMILES,Ki
1,CC(C)(C)OC(=O)N1CCC(C(=O)NS(=O)(=O)c2c(Cl)sc(Cl)c2Br)CC1,12 nM

# Biological target: T1, Steryl-sulfatase
# Experiment: Inhibitory concentration against human steroid sulfatase expressed in CHO cells
# Assay type: cell-based
# How it was run: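 Intact recombinant CHO cells overexpressing STS, live-cell variant for reversible inhibitors; 4-methylumbelliferyl sulfate substrate at 0.5 mM, 4 h incubation with inhibitor; fluorimetric read-out of substrate cleavage, IC50 determined.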
row,SMILES,IC50
1,O=C(Cc1ccccc1)O[C@H]1C[C@H]2CC[C@@H](C1)N2C(=O)NS(=O)(=O)c1ccc(Cl)cc1,6270 nM
2,CC(C)(C)OC(=O)N1CCC(C(=O)NS(=O)(=O)c2cc(Cl)cc(Cl)c2)CC1,1260 nM
3,CC(C)(C)OC(=O)N1CCC(C(=O)NS(=O)(=O)c2c(Cl)sc(Cl)c2Br)CC1,270 nM
4,CC(C)(C)OC(=O)N1CCC(C(=O)NS(=O)(=O)c2ccc(Cl)cc2)CC1,9800 nM
5,CC(C)(C)OC(=O)N1CCC(C(=O)NS(=O)(=O)c2cc(C(F)(F)F)cc(C(F)(F)F)c2)CC1,780 nM
6,CC(C)(C)OC(=O)N1CCC(C(=O)NS(=O)(=O)c2c(Cl)cccc2Cl)CC1,9900 nM
7,CC(C)(C)OC(=O)N1CCN(C(=O)NS(=O)(=O)c2ccc(Cl)cc2)CC1,12000 nM

# Biological target: T1, Steryl-sulfatase
# Experiment: Inhibitory concentration against human steroid sulfatase
# How it was run: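 Human STS purified to homogeneity from recombinant CHO cells; fluorimetric assay following cleavage of 4-methylumbelliferyl sulfate (fixed at 0.75 mM) at 37 °C, 1 h incubations with or without inhibitor. Initial velocity taken from the linear phase as fluorescence units per min; IC50 derived by a previously described method.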
row,SMILES,IC50
1,O=C(Cc1ccccc1)O[C@H]1C[C@H]2CC[C@@H](C1)N2C(=O)NS(=O)(=O)c1ccc(Cl)cc1,910 nM
2,CC(C)(C)OC(=O)N1CCC(C(=O)NS(=O)(=O)c2c(Cl)sc(Cl)c2Br)CC1,26 nM
3,CC(C)(C)OC(=O)N1CCC(C(=O)NS(=O)(=O)c2ccc(Cl)cc2)CC1,8600 nM
4,CC(C)(C)OC(=O)N1CCC(C(=O)NS(=O)(=O)c2cc(C(F)(F)F)cc(C(F)(F)F)c2)CC1,210 nM
5,CC(C)(C)OC(=O)N1CCN(C(=O)NS(=O)(=O)c2ccc(Cl)cc2)CC1,3600 nM
